Assay: Toxicity liver stage against HepG2, at 10uM
Format: cell-based
Design: test concentration 10 uM, cell line HepG2-A16-CD81EGFP
Conditions: human, HepG2-A16-CD81EGFP cells; read-out: INHIBITION
How it was run: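 Uninfected HepG2-A16-CD81EGFP cells, 3 × 10^3 per well, 1536-well, plated on prespotted compound at 10 μM final, parasite-free screening media added to match infected plates; puromycin 10 μM positive, DMSO 0.5% negative; run in parallel with 48 h PbLuc assay at 37 °C, 5% CO2; viability by CellTiter-Glo luminescence, normalized to controls.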

Row | Structure (SMILES) | cytotoxicity at 10 µM
1 | CC(=O)N1CC[C@H]2CC(=O)N(CCc3c[nH]cn3)CC[C@H]2C1 | -2.77%
2 | CCNC(=O)O[C@H]1COCCN(c2nc3ccccc3s2)C1 | -3.04%
3 | Cc1ccc(C)c(-n2ncc(C(=O)N(C)CCc3ccccn3)c2N)c1 | -1.57%
4 | Cc1nn(-c2ccc(C(=O)O)cc2)c2c1C(c1cccs1)SCC(=O)N2 (configuration not stated) | -0.607%
5 | COc1ccccc1OCC(=O)NCC(C)(O)C1CC1 (configuration not stated) | -0.419%
6 | CC(C)(C)C(O)CCNC(=O)c1ccc(F)cc1Cl (configuration not stated) | 0.0701%
7 | O=C(c1ccnnc1)N1CC[C@@H](O)[C@@H]1Cc1ccccc1 | 5.03%
8 | Cn1nccc1-c1ccc2nc(C3CCNCC3)nn2c1 | 10.3%
9 | O=C(c1ccoc1)N1CCc2ncc(Cn3cccn3)n2CC1 | 6.9%
10 | Cc1cnc(C(=O)N2CCC3(CC2)CC(c2ccncc2)C(=O)N3)cn1 (configuration not stated) | 9.14%
11 | CC(C)NC(=O)N1CCN(S(C)(=O)=O)CC2(CNC(=O)C2)C1 (configuration not stated) | 8.71%
12 | Cc1csc([C@@H]2C[C@@H]3CCN(Cc4cnn(C)c4)C[C@H]3O2)n1 | -4.87%
13 | Cn1cc(CN2CCC3(CCCN(Cc4ccccn4)C3)CC2)cn1 | -6.54%
14 | O=C(Cn1nc(C(F)(F)F)c(Cl)c1C1CC1)NN1CCOCC1 | 5.01%
15 | Cc1cc(=O)[nH]c(NC2CCN(S(=O)(=O)c3ccccc3)CC2)n1 | -3.02%
16 | CC(CN1CCOCC1)n1cncc1-c1cnn(Cc2ccccc2)c1 (configuration not stated) | 6.33%
17 | O=C(c1ccncc1)N1CCc2[nH]nc(Nc3ccccc3)c2C1 | 3.13%
18 | Cc1c[nH]c(C2COCCN2C(=O)CCc2c(C)n[nH]c2C)n1 (configuration not stated) | -0.615%
19 | Cc1cc(CCC2CN(CC3(O)CCCCC3)CCO2)ncn1 (configuration not stated) | 2.97%
20 | O=C(c1cc[nH]n1)N1CCC(c2cc(Nc3ccccn3)n[nH]2)CC1 | -37.1%
21 | OCCN1CCCC(c2nccnc2Oc2ccccc2)C1 (configuration not stated) | -25.5%
22 | Cc1nn(C)cc1C(=O)N1CCCC(n2nnc3cc(F)ccc32)C1 (configuration not stated) | -11%
23 | Cc1ccc(=O)n(CC2(O)CCN(Cc3cnn(C)c3)CC2)n1 | 3.12%

Row | Structure (SMILES) | cytotoxicity at 10 µM
24 | COc1cc(NCC(=O)NC(C)(C#N)C(C)C)cc(OC)c1OC (configuration not stated) | -7.33%
25 | Cc1cc(N(C)C)nc(N(C)Cc2csc(C)n2)n1 | 7.06%
26 | CC(Cc1ccco1)NS(=O)(=O)N1CCCCC1 (configuration not stated) | -0.867%
27 | Cc1nc(C)n(CC2CCCN2Cc2cn3ccccc3c2C#N)n1 (configuration not stated) | 2.8%
28 | N#Cc1ccc(Cn2cncn2)c(F)c1 | -1.49%
29 | NC1(c2nc(-c3cccs3)cc(=O)[nH]2)CCCCC1 | 6.03%
30 | N#CCCN(CC1CCOC1)S(=O)(=O)c1cccc(Cl)c1 (configuration not stated) | 3.81%
31 | N#Cc1cc(F)ccc1NCC1CCS(=O)(=O)CC1 | 2.02%
32 | NCC1(CN2CCOCC2)CCCCC1 | 3.23%
33 | COC(=O)C1CCN(C(=O)Cn2nc(C)nc2-c2ccccc2)CC1 | -0.159%
34 | Cc1cnn(CCNCC(=O)N2CCN(c3ccccc3)CC2)c1 | -6.74%
35 | CCC(=O)NCc1ccccc1Cn1ccnc1 | -1.21%
36 | COc1c(CNCc2ccccc2CO)c(C)nn1C | 1.04%
37 | Cc1cc(CC(=O)NCC(O)COc2ccc(F)c(F)c2)n[nH]1 (configuration not stated) | -7.66%
38 | CC(C)c1nn(C)c(N(C)C)c1CNCc1cccnc1 | -4.6%
39 | CC(C)COCCC(=O)Nc1ccc2oc(=O)n(CCN(C)C)c2c1 | -7.59%
40 | CC1CCCCN1CCNC(=O)c1ccccc1N1CCOCC1 (configuration not stated) | -4.14%
41 | Cc1cc(N2CCN(c3ccc(=O)[nH]n3)CC2)nc(-c2ccncc2)n1 | -5.19%
42 | CCc1n[nH]c(C2CN(C(=O)c3cc(C4CC4)on3)CCO2)n1 (configuration not stated) | -6.43%
43 | CC(=O)c1ccc(C(=O)NCC2Cc3ccccc3O2)s1 (configuration not stated) | 3.82%
44 | CC1CCN(C)c2ccccc2N1C(=O)c1ccc(=O)n(C)c1 (configuration not stated) | -0.117%
45 | Cc1ncccc1C(=O)Nc1cccc2c1C(=O)NC2 | 1.85%
46 | Nc1nccnc1C(=O)N1CCN(Cc2cccc3ccccc23)CC1 | -108%

Row | Structure (SMILES) | cytotoxicity at 10 µM
47 | CN(Cc1nc(-c2ccccc2)c[nH]1)C(=O)NCC(=O)NC(C)(C)C | 13.4%
48 | CCOc1ccc(C(F)(F)F)cc1NC(=O)N1CCC(C(N)=O)CC1 | 0.425%
49 | N#CCCNC(=O)CN1CCC(c2cc3ccccc3[nH]2)CC1 | 0.91%
50 | CNC(=O)Cn1nnc(-c2cc3ccccc3o2)n1 | 5.65%
51 | Cn1cc(NC(=O)Cc2ccccc2Br)cc1C(N)=O | -1%
52 | CN(C)C(=O)N1CCN(c2cc(N3CCCC3CO)ncn2)CC1 (configuration not stated) | -1.81%
53 | CS(=O)(=O)CCOCCNc1ccc(Br)cn1 | -4.71%
54 | O=C(c1c(O)cc(F)cc1F)N1CCc2cnccc21 | -4.18%
55 | COCCOc1ccc(F)cc1NCc1nc2ccccc2n1C | 6.29%
56 | Cn1c(SCC2OCCc3ccccc32)n[nH]c1=O (configuration not stated) | -5.76%
57 | CCc1nc(NS(=O)(=O)c2ccc(F)cc2C)no1 | -10.9%
58 | Cc1nccc(CNC(=O)NCCOc2ccc(F)c(F)c2)n1 | -17%
59 | CC(NC1CCN(CCS(C)(=O)=O)CC1)c1ccc(Cl)cc1 (configuration not stated) | -6.51%
60 | CCOC(=O)NC(CNC(=O)c1ccccn1)CC(C)C (configuration not stated) | 10.2%
61 | CN(Cc1nnc(C2CC2)n1C)C1CCN(Cc2ccccc2F)C1 (configuration not stated) | -15.1%
62 | COCCn1c2c(ccc1=O)CCN(C(=O)NC1CC1)CC2 | 1.77%
63 | O=c1cc(CN2CCCC2)nc2n1CCCN(CC1CC1)C2 | -111%
64 | COCCCNc1nc(CNC(=O)C2CCC2)cc(-c2ccco2)n1 | -11%
65 | Cc1ccc(OCC(=O)N2CCN[C@H]3CS(=O)(=O)C[C@H]32)cn1 | -2.7%
66 | CC(C)N1CCC(CC(=O)N(C)C(C)c2cncs2)CC1 (configuration not stated) | 3.65%
67 | O=C(NCCc1cccs1)C1(N2CCCCC2)Cc2ccccc2C1 | -4.86%
68 | CCC[C@@H]1CN(c2ncnc3ccsc23)C[C@H]1NS(C)(=O)=O | 3.73%
69 | Cc1cc(C(F)(F)F)cc(=O)n1CCCn1cnnn1 | 1.16%

Row | Structure (SMILES) | cytotoxicity at 10 µM
70 | CSc1nccc(NCC2CNCCOC2)n1 (configuration not stated) | -5.13%
71 | CC(C)Cc1nc(CS(C)(=O)=O)n(-c2ccccn2)n1 | 1.66%
72 | Cc1noc(-c2ccc(N(C)Cc3ccncc3C)nc2)n1 | -15.1%
73 | CCc1c(C)nn(CCNC(=O)Cc2csc(C)n2)c1C | 0.129%
74 | CCc1cc(NC(C)(C)C)nc(N2CCOCC2)n1 | 0.393%
75 | Cn1ccc2c(-c3ccc(NC4CC4)nn3)ccnc21 | 10.4%
76 | Cc1ccc(CN2CCCC(c3nnc(CN4CCCC4)n3C)C2)s1 (configuration not stated) | 0.9%
77 | Cc1cccc(-c2nc(CN3CCOCS3(=O)=O)c(C)o2)c1 | 2.01%
78 | CN(C)CC1(O)CCN(C(=O)c2ccc(-n3cnnc3)cc2Cl)C1 (configuration not stated) | -5.06%
79 | CC(C)N1CC(C(=O)NCCc2csc(-c3ccncc3)n2)CC1=O (configuration not stated) | -21%
80 | O=C(c1cnc(COc2ccccc2)nc1O)N1CCOCC1 | 2.55%
81 | CCn1nc(CC(C)C)cc1C(=O)NCCn1cccc1 | -5.94%
82 | CCn1cc(CN2CCCn3nc(CNC(=O)C4CCC4)cc3C2)cn1 | -11.6%
83 | Cc1[nH]c(=O)c(C#N)cc1C(=O)N1C[C@@H](CN2CCCC2)C[C@H](CO)C1 | -8.08%
84 | COc1ccc(-c2cc(N)on2)cc1 | -12.8%
85 | COCCN1CCN(Cc2ccc(OCc3nccn3C)cc2)CC1 | -7.11%
86 | Cc1cc(C)n(CC2CCCN2C(=O)c2cccc(C#N)c2)n1 (configuration not stated) | -9.19%
87 | COc1ccc(CCNC(=O)CN2CCCC2c2noc(C)n2)cc1 (configuration not stated) | 0.772%
88 | Cc1ncc(C(=O)N2CCCC(n3nc(C)nc3C)C2)c(C(C)C)n1 (configuration not stated) | -1.81%
89 | CNC(=O)c1cc(C)n(-c2cccc(OC)c2)c1C | -18.1%
90 | Cc1nn(-c2ccccc2)cc1C(=O)N1CCCC(n2ccnc2)C1 (configuration not stated) | -14.4%
91 | CN(C)CC1CN(Cc2coc(-c3ccccc3)n2)CCO1 (configuration not stated) | -10.8%
92 | CCn1cnnc1CNC(=O)N1CCCC1 | -3.3%

Row | Structure (SMILES) | cytotoxicity at 10 µM
93 | CCN1CCC(CNC(=O)C2(c3cccc(C)c3)CCCCC2)CC1 | -11.8%
94 | c1ccc(-c2noc(CNC3CCc4ncnn4C3)n2)nc1 (configuration not stated) | -11.7%
95 | CC(C)OCC(=O)N1CCCN(Cc2ccc(C#N)cc2)CC1 | -7.41%
96 | O=C(NCCCN1CCCC1)c1n[nH]c(=O)c2ccccc12 | -6.62%
97 | Cn1cnc2c1CCN(CCCc1ccccc1)C2 | -1.13%
98 | C[C@@H](NCc1cccc(Cl)c1)c1onc(-c2ccc(F)cc2)c1C(=O)O | 0.258%
99 | Cc1nc(CN2CCn3cc(CNC(=O)C4CCC4)nc3C2)cs1 | -6.52%
100 | CCN(CC)Cc1cc(=O)n2c(n1)CN(S(=O)(=O)C1CC1)CCC2 | 6.95%
101 | O=C(Cc1cccnc1)N1CCC2(CC1)CCN(C1CCOCC1)C2 | -8.16%
102 | CCN1CCC2(CN(C(=O)N(C)C)CC23CCNCC3)C1=O (configuration not stated) | 4.29%
103 | COCCN1CCC2(CCN(Cc3cccs3)CC2)C1=O | 1.22%
104 | Cn1cc(CN2CCC3(C2)CN(Cc2ccsc2)C3)cn1 | -11.2%
105 | Cn1cc(CN2C[C@@H]3CCCO[C@@H]3[C@H](N3CCCC3=O)C2)cn1 | 1.27%
106 | O=C(N[C@@H]1CN(c2ncccn2)C[C@@H]2CCCO[C@@H]21)c1ccnnc1 | 6.32%
107 | CCn1nnc2c1C(COCC(=O)N(C)C)CN(Cc1ccco1)C2 (configuration not stated) | -4.96%
108 | CC(C)NC(=O)N1CCC2(CC1)NC(=O)CC2c1ccncc1 (configuration not stated) | -2.94%
109 | O=C(N[C@@H]1CN(CC2CC2)[C@@H]2CCCO[C@@H]21)c1cscn1 | -109%
110 | CN(CCO)Cc1nnc(C2CCN(CC3[C@H]4CNC[C@@H]34)CC2)n1C (some centres not stated) | -0.517%
111 | Cc1[nH]c2cc(C3CCCCN3C(=O)C3CC3)nn2c(=O)c1C (configuration not stated) | -5.34%
112 | O=C(c1ccncc1)N1C[C@H]2CC[C@@H](C1)N(C(=O)C1CCCC1)C2 | 6.77%

— ChEMBL document CHEMBL4513216, “Probing the Open Global Health Chemical Diversity Library for Multistage-Active Starting Points for Next-Generation Antimalarials” (ACS Infect Dis, 2020)
